Measurements published in ChEMBL document CHEMBL4000143, “Proof of concept study for designed multiple ligands targeting the dopamine D2, serotonin 5-HT2A, and muscarinic M1 acetylcholine receptors” (J Med Chem, 2015).
Active and inactive are the calls of the source. No cut-off for these calls is given here.

Key:
[1] = biological target: T1, 5-hydroxytryptamine receptor 2A (Homo sapiens, UniProt P28223); assay: Antagonist activity at human 5-HT2A receptor expressed in F1pIn CHO cells assessed as inhibition of serotonin-induced myo-inositol 1 phosphate accumulation after 1 hr by HTRF assay; format: functional, cell-based
T1 sequence (P28223 whole entry): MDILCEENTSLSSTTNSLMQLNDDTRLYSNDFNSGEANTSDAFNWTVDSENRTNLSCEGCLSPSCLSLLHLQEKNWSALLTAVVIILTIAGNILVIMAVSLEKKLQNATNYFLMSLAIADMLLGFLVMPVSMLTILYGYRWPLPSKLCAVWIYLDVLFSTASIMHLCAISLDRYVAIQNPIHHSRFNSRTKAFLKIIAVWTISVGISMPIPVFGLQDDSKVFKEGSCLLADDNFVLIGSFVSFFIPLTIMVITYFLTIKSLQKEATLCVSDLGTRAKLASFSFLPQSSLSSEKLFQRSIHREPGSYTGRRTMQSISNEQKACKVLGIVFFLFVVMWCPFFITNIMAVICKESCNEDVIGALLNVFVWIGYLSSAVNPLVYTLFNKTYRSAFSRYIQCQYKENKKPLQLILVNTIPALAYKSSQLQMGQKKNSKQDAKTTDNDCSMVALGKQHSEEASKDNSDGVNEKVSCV
Outline: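 Functional affinity (KB) from interaction studies against varying serotonin concentrations in an IP1 accumulation assay in 5-HT2A-FlpIn CHO cells. Mean of three to four experiments, each run in duplicate.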

[2] = biological target: Muscarinic acetylcholine receptor M1 (Homo sapiens) (UniProt P11229); assay: Agonist activity at human mAChR1 receptor expressed in F1pIn CHO cells assessed as induction of intracellular calcium mobilization
Muscarinic acetylcholine receptor M1 (Homo sapiens), sequence (P11229 whole entry, looked up): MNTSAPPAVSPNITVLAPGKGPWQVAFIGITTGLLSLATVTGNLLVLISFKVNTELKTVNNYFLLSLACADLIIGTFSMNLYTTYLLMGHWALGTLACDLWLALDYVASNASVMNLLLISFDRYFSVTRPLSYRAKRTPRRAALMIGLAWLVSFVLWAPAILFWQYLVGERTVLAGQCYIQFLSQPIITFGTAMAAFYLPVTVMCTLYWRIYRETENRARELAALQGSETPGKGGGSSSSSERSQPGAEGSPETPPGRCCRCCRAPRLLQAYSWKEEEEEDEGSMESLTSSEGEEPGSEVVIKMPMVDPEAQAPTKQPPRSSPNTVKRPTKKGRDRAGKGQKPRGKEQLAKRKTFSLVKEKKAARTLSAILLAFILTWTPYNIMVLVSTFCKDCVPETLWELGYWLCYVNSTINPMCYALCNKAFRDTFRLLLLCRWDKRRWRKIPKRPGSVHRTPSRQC

D(2) dopamine receptor [3] = biological target: T2, D(2) dopamine receptor (Homo sapiens, UniProt P14416); assay: Antagonist activity at human dopamine D2L receptor expressed in F1pIn CHO cells assessed as inhibition of ERK1/2 phosphorylation by time-course assay; format: cell-based
T2 sequence (P14416 whole entry): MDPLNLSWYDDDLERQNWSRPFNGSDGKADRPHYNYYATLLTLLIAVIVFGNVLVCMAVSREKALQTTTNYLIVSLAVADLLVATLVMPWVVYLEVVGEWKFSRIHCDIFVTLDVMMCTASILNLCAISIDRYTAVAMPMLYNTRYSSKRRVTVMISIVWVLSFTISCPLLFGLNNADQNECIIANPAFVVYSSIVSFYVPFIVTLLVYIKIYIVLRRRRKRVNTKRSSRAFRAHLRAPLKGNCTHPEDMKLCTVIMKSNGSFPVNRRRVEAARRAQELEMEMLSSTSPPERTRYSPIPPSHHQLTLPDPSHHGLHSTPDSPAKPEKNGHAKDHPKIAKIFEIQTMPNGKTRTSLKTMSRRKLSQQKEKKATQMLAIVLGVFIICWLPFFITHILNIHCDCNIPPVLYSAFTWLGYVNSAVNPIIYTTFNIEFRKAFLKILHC

[4] = biological target: T1, 5-hydroxytryptamine receptor 2A; assay: Displacement of [3H]ketanserin from human 5-HT2A receptor expressed in F1pIn CHO cell membranes after 1 hr by scintillation counting method
Outline: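 Binding in 5-HT2A-FlpIn CHO cell membranes with [3H]ketanserin as radioligand. Mean of three to four experiments, each run in duplicate.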

[5] = biological target: Muscarinic acetylcholine receptor M1 (Homo sapiens) (UniProt P11229); assay: Agonist activity at human mAChR1 receptor expressed in F1pIn CHO cells assessed as induction of intracellular calcium mobilization relative to acetylcholine
D(2) dopamine receptor [6] = biological target: T2, D(2) dopamine receptor; assay: Displacement of [3H]-raclopride from human dopamine D2L receptor expressed in F1pIn CHO cells after 60 mins by scintillation counting analysis; format: cell-based
Outline: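 Binding in whole D2L-FlpIn CHO cells with [3H]raclopride as radioligand. Mean of three to four experiments, each run in duplicate.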

D(2) dopamine receptor [7] = biological target: T2, D(2) dopamine receptor; assay: Antagonist activity at human dopamine D2L receptor expressed in F1pIn CHO cells assessed as inhibition of ERK1/2 phosphorylation incubated for 5 mins by AlphaScreen assay; format: cell-based
Outline: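 Functional affinity (KB) from interaction studies against varying dopamine concentrations, read out as pERK1/2 levels in D2L-FlpIn CHO cells. Data fitted by Gaddum–Schild analysis. Mean of three to four experiments, each run in duplicate.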

D(2) dopamine receptor [8] = biological target: T2, D(2) dopamine receptor; assay: Agonist activity at human dopamine D2L receptor expressed in F1pIn CHO cells assessed as induction of ERK1/2 phosphorylation incubated for 5 mins by AlphaScreen assay relative to FBS; format: cell-based
Outline: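 D2L-FlpIn CHO cells, pERK1/2 assay. Emax is given as a percentage of the maximal response to FBS. Mean of four to six experiments, each run in duplicate.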

D(2) dopamine receptor [9] = biological target: T2, D(2) dopamine receptor; assay: Agonist activity at human dopamine D2L receptor expressed in F1pIn CHO cells assessed as induction of ERK1/2 phosphorylation by time-course assay; format: cell-based
D(2) dopamine receptor [10] = biological target: T2, D(2) dopamine receptor; assay: Agonist activity at human dopamine D2L receptor expressed in F1pIn CHO cells assessed as […] forskolin-mediated cAMP accumulation incubated for 30 mins by AlphaScreen assay relative to ropinirole; format: functional, cell-based
Outline: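 D2L-FlpIn CHO cells, cAMP signalling. Emax is given as a percentage of the maximal response to ropinirole. Mean of four to six experiments, each run in duplicate.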

D(2) dopamine receptor [11] = biological target: T2, D(2) dopamine receptor; assay: Agonist activity at human dopamine D2L receptor expressed in F1pIn CHO cells assessed as induction of ERK1/2 phosphorylation incubated for 5 mins by AlphaScreen assay; format: cell-based
Outline: (§1)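 D2L-FlpIn CHO cells. Agonist concentration–response curves were measured for cAMP signalling and for ERK1/2 phosphorylation. Mean of four to six experiments, each run in duplicate.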

D(2) dopamine receptor [12] = biological target: T2, D(2) dopamine receptor; assay: Agonist activity at human dopamine D2L receptor expressed in F1pIn CHO cells assessed as […] forskolin-mediated cAMP accumulation incubated for 30 mins by AlphaScreen assay; format: functional, cell-based; outline: as §1

Row | SMILES | Kb [1] | pKb [1] | pEC50 [2] | inhibition (D(2) dopamine receptor [3]) | Ki [4] | Emax [5] | Ki (D(2) dopamine receptor [6]) | Kb (D(2) dopamine receptor [7]) | pKb (D(2) dopamine receptor [7]) | Emax (D(2) dopamine receptor [8]) | Activity (D(2) dopamine receptor [9]) | Emax (D(2) dopamine receptor [10]) | EC50 (D(2) dopamine receptor [11]) | EC50 (D(2) dopamine receptor [12])
1 | O=C1COc2ccccc2N1CCCN1CCC(c2noc3cc(F)ccc23)CC1 | 21.2 nM | 7.67 | inactive | Active | 2.7 nM | inactive | 3.2 nM | 1.2 nM | 8.91 |  |  |  |  | 
2 | O=C1COc2ccccc2N1CCCN1CCN(c2cccc3[nH]c(=O)oc23)CC1 | 1140 nM | 5.94 | inactive |  | 568 nM | inactive | 1.7 nM |  |  | 26% | Active | 97% | 0.64 nM | 0.096 nM
3 | O=C(Cc1ccccc1)NC1CCN(CCCN2C(=O)COc3ccccc32)CC1 | 1570 nM | 5.8 |  |  | 1040 nM | 101% | 834 nM | 2090 nM | 5.68 |  |  |  |  | 

More lines, now with the values ahead:

Row | Kb [1] | pKb [1] | pEC50 [2] | inhibition (D(2) dopamine receptor [3]) | Ki [4] | Emax [5] | Ki (D(2) dopamine receptor [6]) | Kb (D(2) dopamine receptor [7]) | pKb (D(2) dopamine receptor [7]) | Emax (D(2) dopamine receptor [8]) | Activity (D(2) dopamine receptor [9]) | Emax (D(2) dopamine receptor [10]) | EC50 (D(2) dopamine receptor [11]) | EC50 (D(2) dopamine receptor [12]) | SMILES
4 | 578 nM | 6.24 | inactive | Active | 275 nM | inactive | 42.7 nM | 7.8 nM | 8.11 |  |  |  |  |  | COc1ccccc1N1CCN(CCCN2C(=O)COc3ccccc32)CC1
5 | 235 nM | 6.63 |  | Active | 5.8 nM |  | 17.7 nM | 7 nM | 8.16 |  |  |  |  |  | O=C1COc2ccccc2N1CCCN1CCN(c2nsc3ccccc23)CC1
6 | 1860 nM | 5.73 | inactive | Active | 75.8 nM | inactive | 273 nM | 99 nM | 7 |  |  |  |  |  | O=C1COc2ccccc2N1CCCN1CCN(c2cccc(Cl)c2Cl)CC1
